For 23 compounds, Emax, EC50 and Activity results are on record in ChEMBL document CHEMBL4219253, “Positive Modulators of the N-Methyl-d-aspartate Receptor: Structure-Activity Relationship Study of Steroidal 3-Hemiesters” (J Med Chem, 2018).

What all share (assay type): cell-based
Test [1] has as its target T1, Glutamate NMDA receptor; Grin1/Grin2b (Rattus norvegicus) (UniProt P35439+Q00960). Description: Positive allosteric modulation of recombinant rat GluN1alpha/GluN2B receptor expressed in HEK293 cells assessed as potentiation of glutamate-induced current response at 0.3 to 300 uM at holding potential -60mV by whole cell voltage clamp method relative to control. The gist of the method:
(§1)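 HEK293 cells transfected with GluN1-1a, the GluN2 subunit and GFP. Whole-cell voltage clamp at -60 mV, series resistance <10 MΩ, 80-90% compensation, room temperature (21–25 °C). Compound is co-applied with 1 µM glutamate by multibarrel fast perfusion (exchange ~10 ms). DMSO is held at 1% in all test and control solutions. Readout is % potentiation of the glutamate-evoked current.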

Test [2] has as its target Glutamate NMDA receptor; Grin1/Grin2b (Rattus norvegicus, UniProt P35439+Q00960). Description: Positive allosteric modulation of recombinant rat GluN1alpha/GluN2B receptor expressed in HEK293 cells assessed as potentiation of glutamate-induced current response at holding potential -60mV by whole cell voltage clamp method. In a few lines:
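HEK293 cells transfected with GluN1-1a, GluN2A, 2B, 2C or 2D and GFP cDNA. Whole-cell voltage clamp at -60 mV, 21–25 °C, series resistance <10 MΩ compensated 80–90%. Compound co-applied with 1 µM glutamate by fast multibarrel perfusion. DMSO 1% in all solutions. At least four cells per point.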

Test [3] addresses T1, Glutamate NMDA receptor; Grin1/Grin2b (Rattus norvegicus). The experiment in a line: Positive allosteric modulation of recombinant rat GluN1alpha/GluN2B receptor expressed in HEK293 cells assessed as potentiation of glutamate-induced current response at 1 to 100 uM at holding potential -60mV by whole cell voltage clamp method relative to control. In a few lines:
as §1

For test [4] the target is unchanged. Description: Positive allosteric modulation of recombinant rat GluN1alpha/GluN2B receptor expressed in HEK293 cells assessed as potentiation of glutamate-induced current response at 100 uM at holding potential -60mV by whole cell voltage clamp method relative to control. The gist of the method:
as §1

In test [5] the target is Glutamate NMDA receptor; Grin1/Grin2c (Rattus norvegicus) (UniProt P35439+Q00961). Description: Positive allosteric modulation of recombinant rat GluN1alpha/GluN2C receptor expressed in HEK293 cells assessed as potentiation of glutamate-induced current response at 100 uM at holding potential -60mV by whole cell voltage clamp method relative to control. In a few lines: as §1

The target of test [6] is Ionotropic glutamate receptor NMDA 1/2D (Rattus norvegicus) (UniProt P35439+Q62645). The experiment in a line: Positive allosteric modulation of recombinant rat GluN1alpha/GluN2D receptor expressed in HEK293 cells assessed as potentiation of glutamate-induced current response at 100 uM at holding potential -60mV by whole cell voltage clamp method relative to control. The gist of the method:
as §1

The target in test [7] is Glutamate NMDA receptor; Grin1/Grin2a (Rattus norvegicus) (UniProt P35439+Q00959). Description: Positive allosteric modulation of recombinant rat GluN1alpha/GluN2A receptor expressed in HEK293 cells assessed as potentiation of glutamate-induced current response at 100 uM at holding potential -60mV by whole cell voltage clamp method relative to control. In a few lines:
as §1

The target in test [8] is T1, Glutamate NMDA receptor; Grin1/Grin2b (Rattus norvegicus). The experiment in a line: Positive allosteric modulation of recombinant rat GluN1alpha/GluN2B receptor expressed in HEK293 cells assessed as potentiation of glutamate-induced current response at 1 to 300 uM at holding potential -60mV by whole cell voltage clamp method relative to control.

Structures are written as SMILES.

On to `CC[C@H]1CC[C@H]2[C@@H]3CC=C4C[C@@H](OC(=O)CCC(=O)O)CC[C@]4(C)[C@H]3CC[C@]12C`, for which, in test [1], the Emax (commonly the greatest response seen or fitted, relative to the assay's reference) stood at 133%. Moreover, the EC50 (usually the midpoint of the concentration-response curve) in test [2] was determined as 9.9 µM.
For `CC(=O)[C@H]1CC[C@H]2[C@@H]3CC=C4C[C@@H](OC(=O)CCCCCC(=O)O)CC[C@]4(C)[C@H]3CC[C@]12C`, the Emax in test [3] is 191%. Also, the Activity in test [4] was found to be 458%. Moreover, the EC50 in test [2] is 18 µM.
In the case of `CC(=O)[C@H]1CC[C@H]2[C@@H]3CC=C4C[C@@H](OC(=O)CCC(=O)O)CC[C@]4(C)[C@H]3CC[C@]12C` [PREGNENOLONE SUCCINATE], the Emax in test [3] stood at 177%. Further, the Activity in test [4] is 267%. Also, in test [2], the half-maximal effective concentration (EC50) was found to be 27.6 µM.
As to `C[C@]12CC[C@H](OC(=O)CCCCCC(=O)O)CC1=CC[C@@H]1[C@@H]2CC[C@]2(C)C(=O)CC[C@@H]12`, the Emax in test [3] turned out to be 187%. Besides, in test [2], the 50% effective concentration (EC50) turned out to be 82.4 µM.
Consider `C[C@@]12CCC[C@H]1[C@@H]1CC=C3C[C@@H](OC(=O)CCCCC(=O)O)CC[C@]3(C)[C@H]1CC2`, for which, in test [1], the Emax stood at 191%. Moreover, in test [2], the EC50 is 2.8 µM.
As to `CC[C@H]1CC[C@H]2[C@@H]3CC=C4C[C@@H](OC(=O)CCCCCC(=O)O)CC[C@]4(C)[C@H]3CC[C@]12C`, the Emax in test [1] is 48%. Besides, the 50% effective concentration (EC50) in test [2] was determined as 26.2 µM.
For the compound `C[C@]12CC[C@H](OC(=O)CCCCCCCCC(=O)O)CC1=CC[C@@H]1[C@@H]2CC[C@]2(C)C(=O)CC[C@@H]12`, in test [3], the Emax turned out to be 165%. Besides, the EC50 in test [2] was determined as 16.1 µM.
Consider `CC(=O)[C@H]1CC[C@H]2[C@@H]3CC=C4C[C@@H](OS(=O)(=O)O)CC[C@]4(C)[C@H]3CC[C@]12C.c1ccncc1`, for which the Activity was -47% in test [5], -48% in test [6], 78% in test [4] and 107% in test [7]. Besides, in test [3], the Emax worked out at 116%.
Consider `C[C@]12CC[C@H](OC(=O)CCCC(=O)O)CC1=CC[C@@H]1[C@@H]2CC[C@]2(C)C(=O)CC[C@@H]12`, for which the Emax in test [8] came out at 154%. The EC50 in test [2] turned out to be 151 µM.
`CC[C@H]1CC[C@H]2[C@@H]3CC=C4C[C@@H](OC(=O)CCCCC(=O)O)CC[C@]4(C)[C@H]3CC[C@]12C`: the Emax in test [1] came to 60%. Besides, in test [2], the concentration for a half-maximal effect (EC50) came out at 17.2 µM.
Turning to `CC(=O)[C@H]1CC[C@H]2[C@@H]3CC=C4C[C@@H](OC(=O)CCCC(=O)O)CC[C@]4(C)[C@H]3CC[C@]12C`, the Emax in test [3] amounted to 183%. Besides, the Activity in test [4] turned out to be 460%. In addition, the EC50 in test [2] turned out to be 19 µM.
For the compound `CC[C@H]1CC[C@H]2[C@@H]3CC=C4C[C@@H](OC(=O)CC(=O)O)CC[C@]4(C)[C@H]3CC[C@]12C`, the Emax in test [1] turned out to be 71%. Moreover, the EC50 in test [2] was 10.7 µM.
`CC(=O)[C@H]1CC[C@H]2[C@@H]3CC=C4C[C@@H](OC(=O)C(=O)O)CC[C@]4(C)[C@H]3CC[C@]12C`: the maximum response (Emax) in test [3] worked out at 93%. In test [2], the EC50 worked out at 48.6 µM.
As for `C[C@@]12CCC[C@H]1[C@@H]1CC=C3C[C@@H](OC(=O)CCC(=O)O)CC[C@]3(C)[C@H]1CC2`, in test [1], the Emax turned out to be 452%. For the same compound, the EC50 in test [2] worked out at 7.4 µM.
With `CC(=O)[C@H]1CC[C@H]2[C@@H]3CC=C4C[C@@H](OC(=O)CC(=O)O)CC[C@]4(C)[C@H]3CC[C@]12C`, the Emax in test [3] is 108%. Further, in test [2], the EC50 was found to be 39.8 µM.
Consider `C[C@]12CC[C@H](OC(=O)CCCCC(=O)O)CC1=CC[C@@H]1[C@@H]2CC[C@]2(C)C(=O)CC[C@@H]12`, for which the Emax in test [8] was 180%. For the same compound, the concentration for a half-maximal effect (EC50) in test [2] was determined as 109 µM.
Take `C[C@]12CC[C@H](OC(=O)CCCCCCC(=O)O)CC1=CC[C@@H]1[C@@H]2CC[C@]2(C)C(=O)CC[C@@H]12`: the Emax in test [3] was found to be 189%. For the same compound, the EC50 in test [2] was 49.1 µM.
In the case of `C[C@@]12CCC[C@H]1[C@@H]1CC=C3C[C@@H](OC(=O)CCCC(=O)O)CC[C@]3(C)[C@H]1CC2`, the Emax in test [1] was determined as 348%. Also, the EC50 in test [2] is 5.2 µM.
As to `CC(=O)[C@H]1CC[C@H]2[C@@H]3CC=C4C[C@@H](OC(=O)CCCCCCC(=O)O)CC[C@]4(C)[C@H]3CC[C@]12C`, the Emax in test [3] came to 156%. Moreover, in test [2], the concentration for a half-maximal effect (EC50) was found to be 19.3 µM.
As to `CC[C@H]1CC[C@H]2[C@@H]3CC=C4C[C@@H](OC(=O)CCCC(=O)O)CC[C@]4(C)[C@H]3CC[C@]12C`, in test [1], the Emax was 209%. Besides, in test [2], the EC50 turned out to be 9.9 µM.
Regarding `C[C@@]12CCC[C@H]1[C@@H]1CC=C3C[C@@H](OC(=O)CC(=O)O)CC[C@]3(C)[C@H]1CC2`, the Emax in test [1] was 236%. Besides, in test [2], the EC50 was 4.7 µM.
In the case of `C[C@]12CC[C@H](OC(=O)CCCCCCCC(=O)O)CC1=CC[C@@H]1[C@@H]2CC[C@]2(C)C(=O)CC[C@@H]12`, the Emax in test [3] amounted to 226%. Besides, in test [2], the EC50 came out at 38.2 µM.
Take `C[C@@]12CCC[C@H]1[C@@H]1CC=C3C[C@@H](OC(=O)CCCCCC(=O)O)CC[C@]3(C)[C@H]1CC2`: in test [1], the maximum response (Emax) worked out at 109%. For the same compound, in test [2], the EC50 was 1.8 µM.
